Data reported in ChEMBL document CHEMBL1132643, “Novel inhibitors of Erm methyltransferases from NMR and parallel synthesis” (J Med Chem, 1999).
pKd, pKi: −log10 of the molar value.

Key:
[1] = The binding affinity towards N-labeled Erythromycin-resistant ErmAM methylase evaluated by NMR
Procedure, shortened: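 Uniformly 15N-labeled ErmAM, 0.3 mM in H2O/D2O 9:1 with 20 mM BisTris, 10 mM DTT, pH 6.5. Ligand added in perdeuterated DMSO. Sensitivity-enhanced 15N HSQC run at 30 °C with and without ligand, screening at 1.0 mM. KD from chemical shift changes versus ligand concentration, fit to a single-site model by least-squares grid search.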

[2] = biological target: T1, rRNA adenine N-6-methyltransferase (Streptococcus pneumoniae, UniProt P21236); experiment: Inhibitory activity against ErmAM methylase
T1 sequence (P21236 whole entry): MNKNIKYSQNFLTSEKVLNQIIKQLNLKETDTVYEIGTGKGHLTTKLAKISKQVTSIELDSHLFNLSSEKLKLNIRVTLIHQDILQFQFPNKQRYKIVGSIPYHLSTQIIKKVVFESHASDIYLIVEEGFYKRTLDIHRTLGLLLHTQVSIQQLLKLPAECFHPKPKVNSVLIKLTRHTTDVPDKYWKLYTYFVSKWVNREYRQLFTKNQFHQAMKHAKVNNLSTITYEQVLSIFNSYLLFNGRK
Procedure, shortened: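 Radiometric methyltransferase assay in 50 mM Tris pH 7.5, 100 mM KCl, 4 mM MgCl2, 1 mM DTT with 95 nM ErmAM. Enzyme was preincubated with compound for 15 min at room temperature, in duplicate. Reaction was then started with 250 nM S-adenosyl-L-[methyl-3H]methionine and 80 nM E. coli rRNA and run 2 h at room temperature. It was stopped with 10% TCA/100 mM KCl on ice. TCA-precipitated counts were read after filtration. IC50 was taken from percent inhibition versus control plotted against concentration.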

[3] = biological target: rRNA adenine N-6-methyltransferase (Bacillus subtilis, UniProt P13956); experiment: Inhibitory activity against ErmC methylase
Procedure, shortened: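 ErmC′ (143 nM) preincubated with compound, in duplicate, 15 min at room temperature in 50 mM Tris pH 7.5, 40 mM KCl, 4 mM MgCl2, 10 mM DTT. Started with 250 nM S-adenosyl-L-[methyl-3H]methionine and 80 nM E. coli rRNA, 2 h room temperature. Stopped with 10% TCA/100 mM KCl, filtered, washed. Precipitated counts taken as percent inhibition versus no-inhibitor wells, and IC50 read from concentration curve.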

[4] = The binding affinity towards ErmAM methylase identified by NMR

Chain of rRNA adenine N-6-methyltransferase (Bacillus subtilis, UniProt P13956) (P13956 whole entry): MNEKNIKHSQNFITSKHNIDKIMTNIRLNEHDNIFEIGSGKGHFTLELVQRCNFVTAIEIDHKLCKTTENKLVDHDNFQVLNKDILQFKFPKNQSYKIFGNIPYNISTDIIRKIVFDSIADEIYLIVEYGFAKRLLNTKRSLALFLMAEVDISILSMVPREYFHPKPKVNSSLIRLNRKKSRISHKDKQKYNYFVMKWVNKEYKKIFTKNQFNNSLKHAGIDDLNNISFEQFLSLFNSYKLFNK

Row | SMILES | pKd [1] | pKd [4] | pKi [2] | pKi [3]
1 | C[C@@H](Nc1nc(N)nc(N2CCCCC2)n1)c1ccccc1 | – | – | < 4.00 | < 4.00
2 | Nc1nc(Nc2ccccc2)nc(N2CCCCC2)n1 | – | – | < 4.00 | < 4.00
3 | c1ccc2c(c1)CC(Nc1ncnc(N3CCCCC3)n1)C2 | – | – | < 4.12 | < 4.00
4 | COc1ccc2c(c1)CC(Nc1nc(N)nc(N3CCCCC3)n1)C2 (configuration not stated) | – | – | 5.22 | 4.12
5 | Nc1nc(NC2CCc3ccccc32)nc(N2CCCCC2)n1 (configuration not stated) | – | – | 4.12 | < 4.00
6 | Nc1nc(NC2Cc3ccccc3C2)cc(-c2ccc(NCCCc3ccccc3O)cc2)n1 | – | – | 5.12 | 4.90
7 | Nc1nc(NC2Cc3ccc(F)cc3C2)nc(N2CCCCC2)n1 (configuration not stated) | – | – | 5.52 | 4.43
8 | Nc1nc(NC2CCCCC2)nc(N2CCCCC2)n1 | – | – | 4.12 | < 4.00
9 | Nc1nc(NCCCc2c(O)cc(Cl)cc2Cl)nc(NC2Cc3ccccc3C2)n1 | – | – | 5.00 | < 4.00
10 | Nc1nc(NC2Cc3ccccc3C2)nc(C2CCCCC2)n1 | – | – | 4.60 | < 4.00
11 | Nc1ccc(-c2nc(N)nc(NC3Cc4ccccc4C3)n2)cc1 | – | – | 4.46 | < 4.30
12 | Nc1nc(N2CCCCC2)nc(N2CCCCC2)n1 | – | – | < 4.00 | < 4.00
13 | Nc1nc(NC2Cc3ccccc3C2)nc(N2CCC(C(=O)O)CC2)n1 | – | – | < 4.00 | < 4.00
14 | Nc1cccc(-c2nc(N)nc(NC3Cc4ccccc4C3)n2)c1 | – | – | 5.40 | 5.00
15 | Nc1nc(NC2Cc3ccccc3C2)nc(N2CCCC(CO)C2)n1 (configuration not stated) | – | – | 4.90 | < 4.00
16 | Nc1nc(NC2Cc3ccccc3C2)nc(N2CCCCC2)n1 | – | – | 5.10 | 4.12
17 | Oc1nc(NC2Cc3ccccc3C2)nc(N2CCCCC2)n1 | – | – | < 4.00 | < 4.00
18 | Nc1ccc(-c2cc(NC3Cc4ccccc4C3)nc(N)n2)cc1 | – | – | 4.12 | < 4.00
19 | CN(c1nc(N)nc(N2CCCCC2)n1)C1CCCCC1 | – | – | < 4.00 | < 4.00
20 | Nc1nc(NC2Cc3ccccc3C2)nc(N2CCC(CO)CC2)n1 | – | – | 5.05 | 4.12
21 | CSc1nc(N)nc(NC2Cc3ccccc3C2)n1 | – | – | 5.00 | < 4.00
22 | Nc1nc(NC2Cc3ccccc3C2)nc(N2CCC(C(=O)NCCc3c[nH]c4ccccc34)CC2)n1 | – | – | 5.70 | 4.70
23 | c1cnc2[nH]ccc2c1 | 2.89 | – | – | –
24 | Nc1nc(NC2CCCCC2)nc(NC2Cc3ccccc3C2)n1 | – | – | < 4.00 | < 4.00
25 | Nc1ncnc2c1ncn2[C@@H]1O[C@H](CSCC[C@H](N)C(=O)O)[C@@H](O)[C@H]1O [S-ADENOSYLHOMOCYSTEINE] | – | – | 4.40 | –

Second part, led by results:

Row | pKd [1] | pKd [4] | SMILES | pKi [2] | pKi [3]
26 | 3.00 | – | CSc1nc(N)nc(N)n1 | – | –
27 | – | 3.51 | Nc1nc(NC2CCCCC2)nc(-c2ccc(O)cc2)n1 | – | –
28 | – | 2.30 | Nc1nc(N)nc(N2CCCCC2)n1 | – | –
29 | – | 1.92 | Nc1nc(N)nc(-c2ccc(O)cc2)n1 | – | –
